As a reminder, the T/C is the ratio of treated to control. One may read the logD as the decadic logarithm of the distribution of all forms, ionised or not, between an organic phase and buffer at a given pH. A lower logD goes with a more hydrophilic compound.

This note sets out measurements from ChEMBL document CHEMBL1122660 (J Med Chem, 1984).

For data set [1], the system named is Mus musculus. Put plainly: Evaluated for antitumor activity against B-16 melanoma in mice at a dose 6 mg/kg day, ip, on days 1, 4, and 7 against B-16 Melanoma cell. The format is functional.
Data set [2] deals with P388. In words: Minimum effective dose against P388 leukemic cells. The format is functional. The settings on record: Mus musculus, read-out: MED.
In data set [3] the test system is Mus musculus. Put plainly: Evaluated for antitumor activity against B-16 melanoma in mice at a dose 4 mg/kg day, ip, on days 1, 4, and 7 against B-16 Melanoma cell. In kind it is functional. The procedure, abridged: (§1)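 B-16 melanoma in mice, run at Bristol Laboratories by standard NCI protocols. Compound given ip on days 1, 4 and 7 in Me2SO + buffered saline vehicle; ten mice per dose. Read-outs per dose: %T/C, number of survivors, and weight change.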

Data set [4] has as its system Mus musculus. Put plainly: Evaluated for antitumor activity against B-16 melanoma in mice aat a dose 2 mg/kg day, ip,on days 1, 4, and 7 against B-16 Melanoma cell. In kind it is functional.
The test system of data set [5] is Mus musculus. Put plainly: Evaluated for antitumor activity against B-16 melanoma in mice at a dose 2 mg/kg day, ip, on days 1, 4, and 7 against B-16 Melanoma cell. The format is functional. A digest of the protocol: as §1
Data set [6] is filed under the species Mus musculus. Put plainly: Maximum percent T/C (antitumor activity) against P388 leukemia cells for the compound. The number of 30-day survivors is given in the parenthesis. In kind it is functional.
Data set [7] relates to P388. Put plainly: Maximum percent T/C (antitumor activity) against P388 leukemia cells for Mitomycin C. The format is functional, Mus musculus.
The subject of data set [8] is Mus musculus. Put plainly: Evaluated for antitumor activity against B-16 melanoma in mice at a dose 8 mg/kg day, ip, on days 1, 4, and 7 against B-16 Melanoma cell. In kind it is functional.
Data set [9] concerns P388. In words: Optimum dose (mg/kg) against P388 leukemic cells. In kind it is functional, Mus musculus.
Data set [10] concerns P388. In words: Ratio of optimal dose (OD) and minimum effective dose (MED) required for antitumor activity in mice bearing P-388 lymphocytic leukemia. In kind it is functional, Mus musculus.
The subject of data set [11] is Mus musculus. Put plainly: Evaluated for antitumor activity against B-16 melanoma in mice at a dose 5 mg/kg day, ip, on days 1, 4, and 7 against B-16 Melanoma cell. The format is functional.
For data set [12], the species on record is Mus musculus. Put plainly: Percentage change in WBC at optimum dose on day 3. The format is functional.
Data set [13] has as its system Mus musculus. In words: Evaluated for antitumor activity against B-16 melanoma in mice at a dose 12 mg/kg day, ip, on days 1, 4, and 7 against B-16 Melanoma cell. The format is functional.
Data set [14] concerns Mus musculus. In words: Evaluated for antitumor activity against B-16 melanoma in mice at a dose 3 mg/kg day, ip, on days 1, 4, and 7 against B-16 Melanoma cell *-Tumors survivors on day 62. The format is functional.
Data set [15] is described as follows: Partition coefficient between 1-octanol and water containing phosphate buffer at pH 7.4. In kind it is physicochemical. As to conditions: 1-octanol/water containing phosphate buffer.
For data set [16], the system named is Mus musculus. Put plainly: Evaluated for antitumor activity against B-16 melanoma in mice aat a dose 3 mg/kg day, ip,on days 1, 4, and 7 against B-16 Melanoma cell. In kind it is functional.
The subject of data set [17] is Mus musculus. Put plainly: Evaluated for antitumor activity against B-16 melanoma in mice at a dose 3 mg/kg day, ip, on days 1, 4, and 7 against B-16 Melanoma cell. In kind it is functional. A digest of the protocol:
as §1

In data set [18] the test system is Mus musculus. In words: Evaluated for antitumor activity against B-16 melanoma in mice at a dose 5 mg/kg day, ip, on days 1, 4, and 7 against B-16 Melanoma cell *-Tumors survivors on day 62. The format is functional.
The subject of data set [19] is Mus musculus. Put plainly: Evaluated for antitumor activity against B-16 melanoma in mice at a dose 4 mg/kg day, ip, on days 1, 4, and 7 against B-16 Melanoma cell *-Tumors survivors on day 62. The format is functional.
Data set [20] is filed under the species Mus musculus. Put plainly: Maximum percent T/C (antitumor activity) against P388 leukemia cells for the compound; 144-325. In kind it is functional.
In data set [21] the test system is Mus musculus. In words: Evaluated for antitumor activity against B-16 melanoma in mice at a dose 1 mg/kg day, ip, on days 1, 4, and 7 against B-16 Melanoma cell. In kind it is functional. The procedure, abridged: as §1
In data set [22] the test system is Mus musculus. Put plainly: Evaluated for antitumor activity against B-16 melanoma in mice aat a dose 1 mg/kg day, ip,on days 1, 4, and 7 against B-16 Melanoma cell. The format is functional. A digest of the protocol:
as §1

The test system of data set [23] is Mus musculus. In words: Evaluated for antitumor activity against B-16 melanoma in mice at a dose 1 mg/kg day, ip, on days 1, 4, and 7 against B-16 Melanoma cell *-Tumors survivors on day 62. The format is functional.
Data set [24] relates to Mus musculus. Put plainly: Evaluated for antitumor activity against B-16 melanoma in mice at a dose 2 mg/kg day, ip, on days 1, 4, and 7 against B-16 Melanoma cell *-Tumors survivors on day 62. The format is functional.

Consider `COc1ccc(NC2=C(C)C(=O)C3=C(C2=O)[C@H](COC(N)=O)C2(OC)[C@@H]4N[C@@H]4CN32)cc1OC` (stereo partly specified), for which the Average weight gain in [1] is on record as 0.6 g; in data set [3] it was -0.6 g; in data set [4], -1.3 g; in data set [8], 0.9 g. In addition, the T/C in [1] is 263%; in data set [3], 252%; in [5], 180%; in data set [6], >333%; in data set [7], 278%; in [8], 227%. Also, the minimal effective dose in data set [2] came out at 0.2 mg/kg. Besides, the OD in data set [9] came out at 12.8 mg/kg. For the same compound, the Therapeutic ratio in data set [10] was 64.
In the case of `[H][C@@]12CN3c4c(O)c(C)c(/N=C5C=C/C(=N\C(C)=O)C=C/5)c(O)c4[C@H](COC(N)=O)C3(OC)[C@]1([H])N2` (stereo partly specified), the minimal effective dose in [2] is 0.2 mg/kg. Moreover, the Average weight gain in data set [11] is recorded as 0.8 g; in [13], -1.3 g; in [16], 1.4 g; in data set [8] it was 0.3 g. The T/C is 185% in data set [11]; 175% in data set [13]; >333% in data set [6]; 200% in [7]; 155% in data set [17]; 207% in data set [8]. In data set [12], the Change was -40%. Moreover, the Cures in data set [14] and in [18] was 0 in each case. In addition, the logD in data set [15] was determined as 0.33. For the same compound, the OD in [9] was 25.6 mg/kg. Also, the Therapeutic ratio in data set [10] was found to be 128.
As to `CO[C@@]12[C@H](COC(N)=O)C3=C(C(=O)C(C)=C(N)C3=O)N1C[C@@H]1N[C@@H]12` [MITOMYCIN], the minimal effective dose in data set [2] was 0.2 mg/kg. The Cures in data set [19], in data set [14], in data set [23] and in data set [24] was 0 each time. In addition, in data set [12], the Change is -42%. Further, the Average weight gain in data set [3] is reported as -0.1; in [5], 0.5 g; in data set [22] it was 0.2 g; in [17], -0.1 g. In addition, the T/C in data set [3] was found to be 200%; in [20], 144%; in [5], 152%; in [21], 155%; in [17], 165%. Also, the OD in data set [9] amounted to 3.2 mg/kg.
